# An excerpt weighted towards active compounds, which were near 2.6% of everything screened.
# SENP6 block: inhibitors of human SENP6 protease; Q9GZR1; Recombinant SENP6 catalytic domain, aminoluciferin luminescence; inhibition, % at 10 µM; 1.8% of 330,000 active; AID 2599;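 active = inhibition above about 50% at the single tested dose, limit read from the data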;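 also: plate controls were DMSO wells with enzyme for no effect and DMSO wells lacking enzyme for full effect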
# SENP8 block-1: blocks the human protease SENP8 | Q96LD8 | purified SENP8, Z-RLRGG-aminoluciferin cleavage, luminescence | inhibition, % at 10 µM | 1.2% of 330,000 active; in the data active = inhibition above about 50%
# Target sequence (Q96LD8 whole entry, looked up): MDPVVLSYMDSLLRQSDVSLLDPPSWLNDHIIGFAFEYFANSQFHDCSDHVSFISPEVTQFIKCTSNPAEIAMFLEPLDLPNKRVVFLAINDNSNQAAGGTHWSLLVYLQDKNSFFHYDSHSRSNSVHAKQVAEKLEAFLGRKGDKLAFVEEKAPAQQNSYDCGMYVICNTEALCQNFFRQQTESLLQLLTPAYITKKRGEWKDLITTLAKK
# Platelet DG rel: platelet dense granule release activity. human platelet-rich plasma, SFLLRN dense granule ATP release, luminescence. inhibition, %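 (compounds screened at 7.5 µM in platelet-rich plasma)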. 0.22% of 300,000 active;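 active = mean replicate score, as percent of positive control, at or above 50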
# SENP1 inh: SENP1 (human) catalytic domain inhibition. inhibition, % at 10 µM. recombinant SENP1 catalytic domain, CyPet-SUMO1-YPet FRET cleavage. Q9P0U3. AID 624204. 0.21% of 360,000 active;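 active = inhibition at least 30% at 10 µM, raw YFP signal under a set limit, fluorescence ratio 0.5 to 1.5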;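 also: 0% = enzyme with DMSO and 100% = no enzyme wells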
#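 Compound: 10 µM single point, 0.5% DMSO; Test system: hSENP1 catalytic domain, recombinant; Timing: 50 min reaction at room temperature; Technique: FRET, CFP and YFP emission; Control set: no-enzyme wells low, DMSO-plus-enzyme wells high control.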
# SENP7 inh: blocks the human protease SENP7 | Q9BQF6 | recombinant SENP7, Z-RLRGG-aminoluciferin luminescence, 40 min | inhibition, % at 5 µM | 1.5% of 330,000 active | AID 434973;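 active = inhibition above about 50% at the single test dose, limit read from the data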;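 also: plate controls were DMSO with enzyme for no effect and no enzyme buffer wells for full effect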
# Target sequence (Q9BQF6 706-1050 limits assumed): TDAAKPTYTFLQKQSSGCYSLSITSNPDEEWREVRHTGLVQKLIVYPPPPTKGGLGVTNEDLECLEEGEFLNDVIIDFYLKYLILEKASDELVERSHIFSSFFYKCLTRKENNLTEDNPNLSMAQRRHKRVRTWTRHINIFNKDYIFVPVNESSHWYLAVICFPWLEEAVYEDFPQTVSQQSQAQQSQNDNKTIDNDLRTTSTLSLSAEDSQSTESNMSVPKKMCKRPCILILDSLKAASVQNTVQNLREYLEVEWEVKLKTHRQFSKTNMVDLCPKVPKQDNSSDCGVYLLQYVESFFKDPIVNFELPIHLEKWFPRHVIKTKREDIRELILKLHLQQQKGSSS
# SENP8 block-2: inhibitors of human SENP8 protease | inhibition, % at 20 µM | recombinant SENP8, Nedd8 substrate fluorescence | 0.64% of 360,000 active; in the data active = inhibition mostly above about 40%, no sharp cut-off; inactive = mostly below about 27%
# SENP8 confirm: confirmation of human SENP8 protease inhibitors; shares compounds with SENP7 inh; Recombinant SENP8, Z-RLRGG-aminoluciferin luminescence, 60 min; inhibition, % at 12.5 µM; 40% of 6,200 active; AID 488912;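 active = mean inhibition across replicates above about 50%, limit read from the data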
# SENP6 conf: confirmation of human SENP6 protease inhibitors | shares compounds with SENP7 inh | recombinant SENP6, Z-RLRGG-aminoluciferin luminescence | inhibition, % at 12.5 µM | 58% of 6,200 active | AID 488915
# SENP7 conf: human SENP7 inhibition, confirmed; inhibition, % at 12.5 µM; recombinant SENP7, Z-RLRGG-aminoluciferin luminescence, 40 min; shares compounds with SENP7 inh; 69% of 6,200 active; AID 488917
# Casp3 SENP sel: caspase-3 inhibition (SENP selectivity assay); shares compounds with SENP7 inh; purified caspase-3, Z-DEVD-aminoluciferin luminescence, 60 min; inhibition, % at 12.5 µM; 60% of 6,200 active; AID 488918;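 active = mean inhibition above about 50%, limit read from the data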;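 also: plate controls were enzyme with DMSO for no effect and wells without caspase-3 for full effect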
# SENP luc ctr: counter-screen for SENP inhibitors: luminescence interference; 39% of 6,200 active; Pre-incubated SENP8/Z-RLRGG-aminoluciferin, luciferase luminescence interference; shares compounds with SENP7 inh; AID 488919; inhibition, % at 12.5 µM;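 active = mean inhibition above about 50% when retested at one dose, limit read from the data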;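 also: plate controls were DMSO wells with completed reaction for no effect and substrate without enzyme for full effect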
# An asterisk follows results filed as active; i = inactive; · = not tested or not shown.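 The calls were made as follows, unless noted: active = mean inhibition above about 50% in the one-dose retest (limit read from the data); inactive = the rest.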
SMILES,SENP6 block,SENP8 block-1,Platelet DG rel,SENP1 inh,SENP7 inh,SENP8 block-2,SENP8 confirm,SENP6 conf,SENP7 conf,Casp3 SENP sel,SENP luc ctr
O=C(/C=C/Nc1ccc(F)cc1F)c1cccs1,96.3*,97.0*,36.0,-48.8,98.7*,-138.5,-7.9,99.7*,103.5*,97.8*,26.8
COc1ccccc1NS(=O)(=O)c1cccc(C(=O)OCC(=O)NC2CC2)c1,-0.2,-3.7,-16.7,0.1,1.3,8.0,·,·,·,·,·
Cc1ccc(-n2nc3ccc(N)cc3n2)cc1Cl,89.9*,87.3*,6.2,-24.0,21.7,-299.5,11.9,63.2*,75.6*,63.2*,1.8
CC1CN(C(=O)CCC(=O)N2CCOCC2)c2ccccc2O1 (centres undefined),-10.0,-9.2,0.6,2.7,14.1,6.6,·,·,·,·,·
Cc1ccc(NC(=O)COc2ccccc2C=O)cc1Cl,11.2,-8.4,8.9,1.8,5.2,-2.3,·,·,·,·,·
COc1ccc([C@@H]2CC(=O)c3c(O)cc(O)cc3O2)cc1O,28.1,14.9,·,0.2,4.2,2.7,·,·,·,·,·
CCOC(=O)C1(C)CCCCN1C(=O)c1ccc(F)c(C)c1 (centres undefined),·,·,·,1.2,·,14.3,·,·,·,·,·
O=C(CSc1nnc(NC(=O)c2ccco2)s1)Nc1ccccc1F,-2.2,-0.7,2.6,1.6,7.6,-17.0,·,·,·,·,·
Clc1ccc(/C=N/Nc2ccccn2)cc1,13.5,52.4*,2.5,1.5,69.0*,7.0,4.3,53.6*,71.5*,50.7*,9.1
COc1ccc(Nc2nc(C)cc(C)n2)cc1Cl,69.8*,39.1,19.3,3.1,66.6*,20.4,61.5*,58.6*,86.0*,67.8*,65.3*
COc1cccc(COC(=O)c2cc(=O)[nH]c3ccc(S(=O)(=O)N4CCOCC4)cc23)c1OC,2.2,17.9,23.4,0.9,-1.2,-110.8,·,·,·,·,·
O=C(Nc1ccccn1)c1ccc2ccccc2c1O,63.5*,43.1,8.7,-51.5,25.4,i,49.4,45.3,76.5*,62.7*,59.4*
FC(F)Oc1ccc(NC(=S)NNc2ccnc3cc(Cl)ccc23)cc1,-30.0,-7.6,0.0,-6.4,-0.2,-30.5,·,·,·,·,·
COc1ccc2nc(-c3ccccn3)[nH]c2c1,77.2*,59.2*,23.6,-1.6,81.9*,-412.2,78.0*,72.6*,92.8*,88.8*,72.9*
CCCCN(Cc1ccccc1)C(=O)C1CCC(=O)N(CCc2ccccn2)C1 (centres undefined),-1.7,2.3,19.3,1.6,-1.0,8.6,·,·,·,·,·
CCOC(=O)c1c(NC(=O)C2C3CCC(O3)C2C(=O)O)sc(C)c1-c1ccc(C)cc1 (centres undefined),15.6,6.7,0.8,0.9,5.9,-19.0,·,·,·,·,·
Nc1nonc1-c1noc(COc2ccccc2Cl)n1,35.0,7.6,1.3,-79.5,27.9,28.0,·,·,·,·,·
COC(=O)N(C)c1nc2ccccc2s1,-12.8,-3.8,-13.5,1.0,4.3,26.7,·,·,·,·,·
Nc1ccc2nn(-c3cccc4ccccc34)nc2c1,78.5*,84.7*,-4.9,-15.4,77.2*,-490.0,-3.1,26.7,16.3,5.6,6.7
COc1cc(-c2nc3ccccc3s2)ccc1O,94.2*,94.1*,1.2,-171.1,88.7*,-272.1,95.3*,95.9*,101.5*,87.6*,94.7*
Cc1ccc(/C(N)=N/OC(=O)c2ccc(C)cc2Cl)cc1,80.5*,70.3*,4.7,2.1,85.1*,10.3,62.7*,63.2*,88.6*,56.9*,24.6
CN(c1ccc(C(=O)Nc2ccc3c(c2)OCCO3)cc1)S(C)(=O)=O,56.9*,36.1,21.4,0.8,-12.8,10.5,59.2*,57.3*,85.4*,82.1*,65.3*
Cc1c(C(=O)Nc2cccc([N+](=O)[O-])c2)cnn1-c1ccccc1,66.9*,33.6,-5.4,0.5,55.6*,12.2,51.1*,48.2,81.0*,49.2,58.2*
CCOCCCn1c(=S)[nH]c2cc(C(=O)NC3CCCC(C)C3C)ccc2c1=O (centres undefined),6.9,0.0,-11.4,-1.3,1.2,25.1,·,·,·,·,·
CCOc1cccc(-c2nc3cc(C)ccc3o2)c1,79.4*,39.9,1.5,-0.5,46.4,14.2,24.0,48.8,83.0*,44.6,35.8
SMILES,SENP6 block,SENP8 block-1,Platelet DG rel,SENP1 inh,SENP7 inh,SENP8 block-2,SENP8 confirm,SENP6 conf,SENP7 conf,Casp3 SENP sel,SENP luc ctr
Cc1c(C(=O)O)cnc2cc(-c3ccc(Cl)cc3)nn12,90.7*,82.2*,-5.5,-0.1,82.5*,-374.4,89.2*,88.0*,99.6*,92.9*,87.3*
Cc1ccc(S(=O)(=O)N2CCC(C(=O)N3CCCCCCC3)CC2)cc1C,·,·,·,2.6,·,12.6,·,·,·,·,·
COCCNC(=O)C1(C)CCN(C(=O)c2nc(C)oc2C)C1 (centres undefined),·,·,·,2.2,·,5.9,·,·,·,·,·
CC(=O)c1cccc(NC(=O)C(C)OC(=O)CN2C(=O)NC(C)(C)C2=O)c1 (centres undefined),-8.2,-0.7,·,1.8,3.7,1.1,·,·,·,·,·
Cc1ccc(-c2csc(NC(=O)c3ccc(F)cc3)c2C(=O)O)cc1,94.5*,89.9*,8.5,3.1,58.5*,-24.4,-2.1,90.9*,89.9*,88.9*,67.7*
Oc1[nH]c2ccccc2c1N=Nc1ccccc1,87.9*,73.2*,3.6,-21.7,80.4*,49.5*,39.8,72.7*,93.9*,62.1*,7.0
O=[N+]([O-])c1ccc(-c2cn(-c3ccc(Cl)cc3)cn2)cc1,·,·,·,35.1,·,6.8,·,·,·,·,·
CCCN(C(=O)CSc1ccccc1C(=O)O)C1CCS(=O)(=O)C1 (centres undefined),-4.1,3.7,·,1.3,2.3,3.3,·,·,·,·,·
Nc1ccc(-c2ncc(-c3ccccc3)o2)cc1,72.9*,61.2*,17.5,-0.7,68.9*,-346.2,73.5*,67.6*,88.7*,44.9,73.6*
CCn1c(C)cc(C=C2C(=O)c3ccccc3C2=O)c1C,·,·,9.7,-23.5,·,13.8,·,·,·,·,·
Cc1ccccc1C(=O)Nc1ccc(Br)cn1,59.2*,39.4,2.8,1.1,51.3*,5.7,7.1,40.0,79.1*,63.3*,16.5
N#CC(C#N)=NNc1ccc([N+](=O)[O-])cc1,81.5*,74.4*,9.2,14.4,44.3,24.1,10.8,82.5*,93.2*,61.2*,82.6*

# Assay outcomes: PubChem BioAssay, several laboratories
